Experimental data taken from ChEMBL document CHEMBL3046179, “Study on the anthraquinones separated from the cultivation of Trichoderma harzianum strain Th-R16 and their biological activity” (J Agric Food Chem, 2009).
Structures can show the parent of a compound that is named as a salt.

Tests used:
Rhizoctonia solani [1] = assay: Antifungal activity against Rhizoctonia solani assessed as inhibition of mycelium growth after 2 days; assay type: functional, organism-based
Procedure, shortened: (§1)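 Rhizoctonia solani plugs were set centrally on PDA dishes holding test sample at 25 to 500 μg/mL. Mycelial diameter (mm) was measured after 2 days, in triplicate.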

Botrytis cinerea [2] = assay: Antifungal activity against Botryotinia fuckeliana assessed as growth inhibition at 500 ug/mL after 4 days; assay type: functional; conditions: 96 h, read-out: GI
Procedure, shortened: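 Mycelial plug of B. cinerea was placed at the centre of PDA dishes containing test sample at 25 to 500 μg/mL. Colony diameter (mm) was read after 4 days, in triplicate.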

Staphylococcus aureus [3] = assay: Antibacterial activity against Staphylococcus aureus after 24 hr by agar disk diffusion method; assay type: functional, organism-based
Procedure, shortened: (§2)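 Agar disk diffusion. Plates were spread with 1 mL culture containing 1 × 10^7 CFU: S. aureus and E. coli on tryptic soy agar, B. cereus and P. aeruginosa on nutrient agar. Each 8 mm filter-paper disc was blotted with 50 μL of a 500 μg/mL sample. Kanamycin sulfate 50 μg/mL discs were the positive control. Plates ran 24 h at 37 °C, and inhibition-zone diameter was measured in triplicate.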

Rhizoctonia solani [4] = assay: Antifungal activity against Rhizoctonia solani assessed as growth inhibition at 500 ug/mL after 2 days; assay type: functional; conditions: 48 h, read-out: GI; procedure, shortened: as §1
Bacillus cereus [5] = assay: Antibacterial activity against Bacillus cereus using 50 uL of compound solution from 500 ug/mL stock solution after 24 hr by agar disk diffusion method; assay type: functional; procedure, shortened: as §2
Staphylococcus aureus [6] = assay: Antibacterial activity against Staphylococcus aureus using 50 uL of compound solution from 500 ug/mL stock solution after 24 hr by agar disk diffusion method; assay type: functional; procedure, shortened: as §2
Escherichia coli [7] = assay: Antibacterial activity against Escherichia coli using 50 uL of compound solution from 500 ug/mL stock solution after 24 hr by agar disk diffusion method; assay type: functional; procedure, shortened: as §2
Pseudomonas aeruginosa [8] = assay: Antibacterial activity against Pseudomonas aeruginosa using 50 uL of compound solution from 500 ug/mL stock solution after 24 hr by agar disk diffusion method; assay type: functional; procedure, shortened: as §2
Botrytis cinerea [9] = assay: Antifungal activity against Botryotinia fuckeliana as inhibition of mycelium growth after 4 days; assay type: functional, organism-based
Procedure, shortened: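 Mycelial plugs of the pathogen placed at the centre of PDA Petri dishes holding 10 mL of test sample at 25 to 500 μg/mL. Mycelial diameter (mm) measured after 4 days for B. cinerea. Run in triplicate.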

Bacillus cereus [10] = assay: Antibacterial activity against Bacillus cereus at 50 ug/mL after 24 hr by agar disk diffusion method; assay type: functional; conditions: read-out: DIZ
Staphylococcus aureus [11] = assay: Antibacterial activity against Staphylococcus aureus at 50 ug/mL after 24 hr by agar disk diffusion method; assay type: functional; conditions: read-out: DIZ
Escherichia coli [12] = assay: Antibacterial activity against Escherichia coli at 50 ug/mL after 24 hr by agar disk diffusion method; assay type: functional; conditions: read-out: DIZ
Pseudomonas aeruginosa [13] = assay: Antibacterial activity against Pseudomonas aeruginosa at 50 ug/mL after 24 hr by agar disk diffusion method; assay type: functional; conditions: read-out: DIZ

| Structure (SMILES) | growth inhibition (GI) (Rhizoctonia solani [1]) | inhibition of growth at 500 µg/mL (Botrytis cinerea [2]) | IC50 (Staphylococcus aureus [3]) | inhibition of growth at 500 µg/mL (Rhizoctonia solani [4]) | diameter of the inhibition zone (DIZ) (Bacillus cereus [5]) | diameter of the inhibition zone (DIZ) (Staphylococcus aureus [6]) | diameter of the inhibition zone (DIZ) (Escherichia coli [7]) | diameter of the inhibition zone (DIZ) (Pseudomonas aeruginosa [8]) | growth inhibition (GI) (Botrytis cinerea [9]) | zone of inhibition at 50 µg/mL (Bacillus cereus [10]) | zone of inhibition at 50 µg/mL (Staphylococcus aureus [11]) | zone of inhibition at 50 µg/mL (Escherichia coli [12]) | zone of inhibition at 50 µg/mL (Pseudomonas aeruginosa [13]) |
| --- | --- | --- | --- | --- | --- | --- | --- | --- | --- | --- | --- | --- | --- |
| O=C1c2cc(CO)cc(O)c2C(=O)c2cccc(O)c21 | Dose-dependent effect | 53.7% | 117 µM | 25.4% | 10.66 mm | 17.67 mm | <10 mm | <10 mm | – | – | – | – | – |
| O=C1c2ccc(O)cc2C(=O)c2c(O)cc(CO)cc21 | – | 92.8% | 221 µM | 67.3% | <10 mm | 14.33 mm | <10 mm | <10 mm | Dose-dependent effect | – | – | – | – |
| Cc1cc(O)c2c(c1)C(=O)c1cccc(O)c1C2=O [CHRYSOPHANOL] | – | 22.5% | – | 21.2% | <10 mm | <10 mm | <10 mm | <10 mm | – | – | – | – | – |
| Cc1cc(O)c2c(c1)C(=O)c1cc(O)cc(O)c1C2=O [EMODIN] | – | 51.7% | 46.3 µM | 39% | 10 mm | 11 mm | <10 mm | <10 mm | Dose-dependent effect | – | – | – | – |
| NC[C@H]1O[C@H](O[C@H]2[C@H](O)[C@@H](O[C@H]3O[C@H](CO)[C@@H](O)[C@H](N)[C@H]3O)[C@H](N)C[C@@H]2N)[C@H](O)[C@@H](O)[C@@H]1O [KANAMYCIN SULFATE] | – | – | – | – | – | – | – | – | – | 15 mm | 13 mm | 12 mm | 13 mm |
| O=C1c2ccccc2C(=O)c2c(O)cc(CO)cc21 [OMEGA-HYDROXYPACHYBASIN] | – | 47.3% | 123 µM | 41.5% | 11 mm | 20 mm | <10 mm | <10 mm | – | – | – | – | – |
| Cc1cc(O)c2c(c1)C(=O)c1ccccc1C2=O [PACHYBASIN] | – | 6% | – | 13.9% | <10 mm | 10.33 mm | <10 mm | <10 mm | – | – | – | – | – |
